In brackets after ≈: the same amount, converted by molar mass.
How the values were obtained:
[1] = Antioxidant activity of the compound assessed as ascorbic acid equivalent of ferric tripyridyl triazine reducing activity at 200 ug/mL after 15 mins by FRAP assay; format: functional
Summary of the method: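 FRAP, modified Benzie and Strain method. Fe(III)-TPTZ reagent made with TPTZ in 40 mM HCl, FeCl3 solution and acetate buffer pH 3.6. 200 µL sample solution mixed with 3 mL reagent and held 15 min at 37 °C. Fe(II)-TPTZ read at 593 nm against an ascorbic acid standard, expressed as ascorbic acid equivalents (mmol/100 g compound).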

[2] = Toxicity in brine shrimps cysts assessed as mortality after 24 hrs relative to control; format: organism-based; details: artemia, in vivo
[3] = Toxicity in brine shrimps cysts assessed as mortality at 50 ug/mL after 24 hrs relative to control; format: organism-based; details: artemia, in vivo
[4] = Toxicity in brine shrimps cysts assessed as mortality at 30 ug/mL after 24 hrs relative to control; format: organism-based; details: artemia, in vivo
[5] = Toxicity in brine shrimps cysts assessed as mortality at 40 ug/mL after 24 hrs relative to control; format: organism-based; details: artemia, in vivo
[6] = Toxicity in brine shrimps cysts assessed as mortality at 20 ug/mL after 24 hrs relative to control; format: organism-based; details: artemia, in vivo
[7] = Toxicity in brine shrimps cysts assessed as mortality at 5 ug/ml after 24 hrs relative to control; format: organism-based; details: artemia, in vivo
[8] = Toxicity in brine shrimps cysts assessed as mortality at 10 ug/mL after 24 hrs relative to control; format: organism-based; details: artemia, in vivo
[9] = system: Mycobacterium tuberculosis; experiment: Antitubercular activity against Mycobacterium tuberculosis H37Rv assessed as growth inhibition after 12 to 28 days by Lowenstein-Jensen method; format: functional
Summary of the method: (§1)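 Modified Lowenstein-Jensen method. Compound at 250 in DMSO added to liquid L-J medium, then sterilized by inspissation and incubated 24 h at 37 °C. Streaked with H37Rv harvested in 0.85% saline (5 × 10⁴ bacilli/tube) and incubated at 37 °C. Colonies read at 12, 22 and 28 days versus drug-free control; no colonies or <20 colonies scored as inhibition.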

[10] = system: Mycobacterium tuberculosis; experiment: Antitubercular activity against Mycobacterium tuberculosis H37Rv assessed as growth inhibition at 250 ug/mL after 12 to 28 days by Lowenstein-Jensen method relative to control; format: functional; details: read-out: GI; summary of the method: as §1
[11] = system: Candida albicans; experiment: Antifungal activity against Candida albicans MTCC 227 assessed as growth inhibition after overnight incubation by NCCLS broth microdilution method; format: functional
Summary of the method: (§2)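 Broth microdilution per NCCLS in Mueller Hinton broth, compounds diluted in DMSO. Primary screen at 500, 250 and 200 µg/mL; actives retested at 100, 62.5, 50, 25 and 12.5 µg/mL. Tubes incubated overnight at 37 °C. […] Non-growing tubes subcultured overnight at 37 °C to judge bacteriostatic versus bactericidal action.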

[12] = system: Aspergillus fumigatus; experiment: Antifungal activity against Aspergillus fumigatus MTCC 3008 assessed as growth inhibition after overnight incubation by NCCLS broth microdilution method; format: functional; summary of the method: as §2
[13] = system: Vibrio cholerae; experiment: Antibacterial activity against Vibrio cholerae MTCC 3906 assessed as growth inhibition after overnight incubation by NCCLS broth microdilution method; format: functional
[14] = system: Salmonella typhi; experiment: Antibacterial activity against Salmonella typhi MTCC 98 assessed as growth inhibition after overnight incubation by NCCLS broth microdilution method; format: functional, Salmonella enterica subsp. enterica serovar Typhi; details: Salmonella enterica
[15] = system: Escherichia coli; experiment: Antibacterial activity against Escherichia coli MTCC 443 assessed as growth inhibition after overnight incubation by NCCLS broth microdilution method; format: functional; summary of the method: as §2
[16] = system: Streptococcus pneumoniae; experiment: Antibacterial activity against Streptococcus pneumoniae MTCC 1936 assessed as growth inhibition after overnight incubation by NCCLS broth microdilution method; format: functional; summary of the method: as §2
[17] = system: Clostridium tetani; experiment: Antibacterial activity against Clostridium tetani MTCC 449 assessed as growth inhibition after overnight incubation by NCCLS broth microdilution method; format: functional
[18] = system: Bacillus subtilis; experiment: Antibacterial activity against Bacillus subtilis MTCC 441 assessed as growth inhibition after overnight incubation by NCCLS broth microdilution method; format: functional; summary of the method: as §2

Row | Structure (SMILES) | Activity [1] [equiv] | LC50 at 24 h [2] [µg/mL] | mortality at 24 h, 50 ug/mL [3] [%] | mortality at 24 h, 30 ug/mL [4] [%] | mortality at 24 h, 40 ug/mL [5] [%] | mortality at 24 h, 20 ug/mL [6] [%] | mortality at 24 h, 5 ug/ml [7] [%] | mortality at 24 h, 10 ug/mL [8] [%] | MIC [9] [µg/mL] | inhibition of growth at 250 µg/mL [10] [%] | MIC [11] [µg/mL] | MIC [12] [µg/mL] | MIC [13] [µg/mL] | MIC [14] [µg/mL] | MIC [15] [µg/mL] | MIC [16] [µg/mL] | MIC [17] [µg/mL] | MIC [18] [µg/mL]
1 | CC1(C)CC(=O)C2=C(C1)N(c1cccc(C(F)(F)F)c1)C(N)=C(C#N)C2c1cc2cc(Cl)ccc2nc1Oc1ccc(C#N)cc1 (centres undefined) | 7.13 | 23.3 (≈ 36.5 µM) | 80 | 50 | 70 | 40 | 10 | 20 | 62.5 (≈ 97.6 µM) | 98 | > 1000 | 1000 (≈ 1560 µM) | 100 (≈ 156 µM) | 125 (≈ 195 µM) | 125 (≈ 195 µM) | 125 (≈ 195 µM) | 250 (≈ 391 µM) | 250 (≈ 391 µM)
2 | Cc1ccc2nc(Oc3ccc(C#N)cc3)c(C3C(C#N)=C(N)N(c4cccc(C(F)(F)F)c4)C4=C3C(=O)CC(C)(C)C4)cc2c1 (centres undefined) | 339 | 17.1 (≈ 27.7 µM) | 90 | 70 | 80 | 50 | 10 | 30 | 125 (≈ 202 µM) | 93 | > 1000 | 1000 (≈ 1610 µM) | 125 (≈ 202 µM) | 100 (≈ 161 µM) | 100 (≈ 161 µM) | 125 (≈ 202 µM) | 250 (≈ 403 µM) | 100 (≈ 161 µM)
3 | Cc1ccc2nc(Oc3ccc(C#N)cc3)c(C3C(C#N)=C(N)N(c4cc(F)ccc4F)C4=C3C(=O)CC(C)(C)C4)cc2c1 (centres undefined) | 13.9 | 27.5 (≈ 46.8 µM) | 80 | 50 | 70 | 20 | 0 | 10 | 62.5 (≈ 106 µM) | 99 | > 1000 | > 1000 | 25 (≈ 42.5 µM) | 200 (≈ 340 µM) | 62.5 (≈ 106 µM) | 100 (≈ 170 µM) | 100 (≈ 170 µM) | 200 (≈ 340 µM)
4 | N#CC1=C(N)N(c2ccc(F)c(F)c2)C2=C(C(=O)CCC2)C1c1cc2cc(Cl)ccc2nc1Oc1ccc(C#N)cc1 (centres undefined) | 2.97 | 14.1 (≈ 24.3 µM) | 90 | 70 | 80 | 60 | 20 | 40 | 100 (≈ 172 µM) | 95 | 1000 (≈ 1720 µM) | > 1000 | 100 (≈ 172 µM) | 250 (≈ 431 µM) | 200 (≈ 345 µM) | 200 (≈ 345 µM) | 200 (≈ 345 µM) | 125 (≈ 216 µM)
5 | NNC(=O)c1ccncc1 [ISONIAZID] | – | – | – | – | – | – | – | – | 0.2 (≈ 1.46 µM) | 99 | – | – | – | – | – | – | – | –
6 | N#CC1=C(N)N(c2cccc(C(F)(F)F)c2)C2=C(C(=O)CCC2)C1c1cc2cc(Cl)ccc2nc1Oc1ccc(C#N)cc1 (centres undefined) | 5.15 | 37.8 (≈ 61.7 µM) | 70 | 40 | 50 | 20 | 0 | 10 | 25 (≈ 40.8 µM) | 99 | 1000 (≈ 1630 µM) | 1000 (≈ 1630 µM) | 62.5 (≈ 102 µM) | 200 (≈ 327 µM) | 250 (≈ 408 µM) | 62.5 (≈ 102 µM) | 200 (≈ 327 µM) | 200 (≈ 327 µM)
7 | CO[C@H]1/C=C/O[C@@]2(C)Oc3c(C)c(O)c4c(O)c(c(/C=N/N5CCN(C)CC5)c(O)c4c3C2=O)NC(=O)/C(C)=C\C=C\[C@H](C)[C@H](O)[C@@H](C)[C@@H](O)[C@@H](C)[C@H](OC(C)=O)[C@@H]1C [RIFAMPIN] | – | – | – | – | – | – | – | – | 40 (≈ 48.6 µM) | 98 | – | – | – | – | – | – | – | –
8 | N#Cc1ccc(Oc2nc3ccc(Cl)cc3cc2C=O)cc1 | 34.9 | – | – | – | – | – | – | – | – | 61 | > 1000 | 250 (≈ 810 µM) | 200 (≈ 648 µM) | 200 (≈ 648 µM) | 250 (≈ 810 µM) | 125 (≈ 405 µM) | 125 (≈ 405 µM) | 125 (≈ 405 µM)
